Data set [1] addresses T1, Serine/threonine-protein kinase haspin (Homo sapiens, UniProt Q8TF76).
T1 sequence (Q8TF76 whole entry): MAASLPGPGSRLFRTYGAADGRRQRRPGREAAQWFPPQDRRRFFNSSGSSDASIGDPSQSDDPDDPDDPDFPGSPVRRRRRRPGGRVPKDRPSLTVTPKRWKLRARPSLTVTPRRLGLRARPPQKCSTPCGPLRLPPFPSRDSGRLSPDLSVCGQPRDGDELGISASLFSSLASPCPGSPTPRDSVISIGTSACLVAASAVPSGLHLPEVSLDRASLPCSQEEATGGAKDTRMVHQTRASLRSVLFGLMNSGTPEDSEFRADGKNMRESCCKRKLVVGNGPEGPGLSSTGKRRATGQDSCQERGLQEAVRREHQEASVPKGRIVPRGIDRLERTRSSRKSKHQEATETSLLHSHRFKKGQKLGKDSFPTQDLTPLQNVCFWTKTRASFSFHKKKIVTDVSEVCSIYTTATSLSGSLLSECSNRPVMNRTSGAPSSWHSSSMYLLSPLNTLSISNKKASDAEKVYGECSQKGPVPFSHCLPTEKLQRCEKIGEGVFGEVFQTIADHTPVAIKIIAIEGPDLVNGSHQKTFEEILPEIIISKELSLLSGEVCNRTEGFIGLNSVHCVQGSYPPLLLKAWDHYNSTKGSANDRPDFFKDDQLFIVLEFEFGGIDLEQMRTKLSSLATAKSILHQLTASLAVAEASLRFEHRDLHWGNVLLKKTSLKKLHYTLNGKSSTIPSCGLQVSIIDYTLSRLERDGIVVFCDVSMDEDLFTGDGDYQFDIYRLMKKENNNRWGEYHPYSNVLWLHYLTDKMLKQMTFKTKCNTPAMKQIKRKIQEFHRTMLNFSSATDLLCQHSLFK
Put plainly: Inhibition of recombinant human HASPIN kinase domain (470 to 798 residues) expressed in bacterial expression system using histone H3(1-21) peptide as substrate by ADP-glo assay. Background: ADP-Glo turns the ADP formed in a reaction into a luminescent signal.

For data set [2], the target named is T2, Tyrosine-protein kinase JAK3 (Homo sapiens, UniProt P52333).
T2 sequence (P52333 whole entry): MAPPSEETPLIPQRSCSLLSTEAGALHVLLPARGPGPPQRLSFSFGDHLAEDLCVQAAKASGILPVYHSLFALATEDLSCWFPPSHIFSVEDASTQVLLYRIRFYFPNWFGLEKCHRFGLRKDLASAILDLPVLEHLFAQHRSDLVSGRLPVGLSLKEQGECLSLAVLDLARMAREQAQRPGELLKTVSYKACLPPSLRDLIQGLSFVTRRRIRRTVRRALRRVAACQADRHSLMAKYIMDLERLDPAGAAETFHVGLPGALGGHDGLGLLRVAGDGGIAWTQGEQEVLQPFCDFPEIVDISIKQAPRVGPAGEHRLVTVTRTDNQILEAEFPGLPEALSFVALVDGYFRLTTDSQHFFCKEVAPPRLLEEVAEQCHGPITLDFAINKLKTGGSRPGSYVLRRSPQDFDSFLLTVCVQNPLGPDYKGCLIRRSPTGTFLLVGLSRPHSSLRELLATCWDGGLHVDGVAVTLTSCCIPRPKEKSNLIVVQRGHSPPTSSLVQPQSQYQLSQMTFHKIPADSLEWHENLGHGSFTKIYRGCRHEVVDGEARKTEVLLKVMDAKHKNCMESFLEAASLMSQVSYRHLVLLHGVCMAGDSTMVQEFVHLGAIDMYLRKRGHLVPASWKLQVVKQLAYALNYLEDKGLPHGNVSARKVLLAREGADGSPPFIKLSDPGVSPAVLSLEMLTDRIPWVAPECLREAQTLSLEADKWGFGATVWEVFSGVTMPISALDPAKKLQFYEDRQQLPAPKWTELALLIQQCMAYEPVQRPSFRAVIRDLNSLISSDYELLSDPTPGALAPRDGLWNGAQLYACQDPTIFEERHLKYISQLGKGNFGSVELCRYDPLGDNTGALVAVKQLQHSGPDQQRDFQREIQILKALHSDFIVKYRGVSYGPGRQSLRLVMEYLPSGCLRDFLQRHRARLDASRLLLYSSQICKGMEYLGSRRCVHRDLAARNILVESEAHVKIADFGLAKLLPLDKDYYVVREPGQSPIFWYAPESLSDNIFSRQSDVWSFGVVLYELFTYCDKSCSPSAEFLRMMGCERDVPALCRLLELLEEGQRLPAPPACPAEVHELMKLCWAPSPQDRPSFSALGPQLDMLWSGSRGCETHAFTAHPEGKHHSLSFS
The experiment in a line: Inhibition of recombinant human JAK3 C-terminal domain (781 to 1124 residues) expressed in baculovirus infected Sf9 insect cells using GGEEEEYFELVKKKK as substrate by ADP-glo assay.

Data set [3] is described as follows: Cytotoxicity against human FADD-deficient Jurkat I 2.1 cells assessed as reduction in cell viability at >25 uM measured after 24 hrs by MTS assay. In kind it is cell-based. The note with it: jurkat i 2.1, 24 h. Background: Tetrazolium dyes change colour on reduction, which living cells bring about.
For data set [4], the system named is Jurkat. Put plainly: Protection against TRAIL-induced apoptosis in human Jurkat assessed as increase in cell viability at 0.1 to 50 uM measured after 24 hrs by MTS assay. The class given is functional, cell-based. The note with it: dose 0.1-50 µM. An outline of the steps: (§1)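 Jurkat wild-type cells treated with TRAIL-Flag (20 ng/mL) or staurosporine (100 nM) together with increasing compound doses for 24 h; viability by MTS reduction as % of DMSO-treated cells; mean ± SD, n = 3.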

Data set [5] concerns Jurkat. The experiment in a line: Protection against staurosporine-induced apoptosis in human Jurkat assessed as increase in cell viability at 0.1 to 50 uM measured after 24 hrs by MTS assay. The class given is functional, cell-based. The note with it: dose 0.1-50 µM. Summed up: as §1

SMILES strings stand for the structures. Calls of active or inactive are those of the source. The rule behind the calls is not given here.

The IC50 is the point on the concentration scale where inhibition reaches its midpoint. Turning to `CCCCNc1nc2ccc([N+](=O)[O-])cc2[nH]1`, the IC50 in data set [1] and in data set [2] was more than 10 µM throughout. The Activity entry in data set [3] is listed as “Toxic”.

For `CCCCNc1nc2cc([N+](=O)[O-])ccc2s1`, the IC50 in data set [1] and in data set [2] was more than 10 µM in each case. Moreover, the outcome in the data set on Jurkat [4] and in the data set on Jurkat [5] was inactive.

The values above are taken from ChEMBL document CHEMBL4765378, “Discovery of simplified benzazole fragments derived from the marine benzosceptrin B as necroptosis inhibitors involving the receptor interacting protein Kinase-1” (Eur J Med Chem, 2020).
